High-throughput results: PubChem, Johns Hopkins Ion Channel Center
This is a sample that favours compounds with a hit; in the whole collection about 3.1% have one here.
KCNQ1 block: blocks the human KCNQ1 potassium channel | P51787 | B-score at 10 µM | CHO-K1 KCNQ1, FluxOR thallium flux fluorescence; stronger effect = higher value | 310,000 compounds, 1.3% hits;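 active means compounds whose thallium flux B-score, printed positive for inhibition, exceeds three library SD while starting fluorescence stays within three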;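 further: channel opened by potassium depolarization with thallium stimulus after 20 min compound exposure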
hERG protect: hERG (human) protection from proarrhythmic block; Q12809; CHO-hERG, FluxOR thallium flux, dofetilide IC70 present; activation (rescue from dofetilide block), less the hit threshold, % at 10 µM; 310,000 compounds, 0.51% hits; AID 1511;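 active means activation above the mean of controls blocked by dofetilide plus 5 SD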;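 further: thallium influx through hERG after potassium depolarization seen as dye fluorescence rise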
KCNK3 inh: human KCNK3 channel inhibition, primary screen. O14649. CHO-KCNK3 thallium flux, FluxOR fluorescence; stronger effect = lower value. B-score at 10 µM. 340,000 compounds, 0.84% hits;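 active means B-score under library mean minus 4 SD, starting fluorescence ratio at most library mean plus 5 SD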;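 further: more negative B-score means stronger inhibition of thallium flux through KCNK3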
KCNQ1 act: human KCNQ1 channel potentiation or activation. P51787. CHO-K1 KCNQ1, thallium flux FluxOR fluorescence; stronger effect = higher value. B-score at 10 µM. 310,000 compounds, 0.35% hits. AID 2648;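 active means fluorescence ratio B-score, a plate-corrected score, at least three library SD, with initial intensity B-score within 5 SD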
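Test system: CHO-K1 cells stably expressing KCNQ1 / Medium: assay buffer / Also added: depolarizing K+/Tl+ stimulus, K2SO4 and Tl2SO4 each 12.5 mM in 5x stock / Incubation: 90 min dye loading and 20 min compound exposure, both at room temperature / Signal: thallium influx via FluxOR fluorescence, kinetic imaging / Evaluation: B score of baseline-normalized fluorescence ratio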
KCNK9 block: inhibitors of human KCNK9 two-pore domain potassium channel. HEK293 KCNK9, FluxOR thallium flux fluorescence; stronger effect = lower value. B-score at 10 µM. 310,000 compounds, 1.2% hits;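 active means ratio B-score over 3 SD below the library mean, with starting fluorescence within 5 SD of its mean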;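 further: negative B-score means less thallium flux so channel inhibition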
Target sequence (Q9NPC2 whole entry, looked up, the tested form may be a part): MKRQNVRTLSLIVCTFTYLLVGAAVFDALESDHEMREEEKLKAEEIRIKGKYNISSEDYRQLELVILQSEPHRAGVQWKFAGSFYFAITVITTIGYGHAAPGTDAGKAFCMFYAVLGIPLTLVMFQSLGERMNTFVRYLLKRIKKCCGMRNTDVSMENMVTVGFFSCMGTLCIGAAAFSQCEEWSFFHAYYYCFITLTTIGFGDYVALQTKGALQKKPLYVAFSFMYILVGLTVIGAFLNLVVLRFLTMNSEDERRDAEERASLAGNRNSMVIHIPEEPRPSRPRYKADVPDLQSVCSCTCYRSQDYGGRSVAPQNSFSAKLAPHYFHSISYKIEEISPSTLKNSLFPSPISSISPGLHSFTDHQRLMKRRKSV
KCNQ1 inh valid: reconfirmed blocker of the human KCNQ1 potassium channel. 1,600 compounds, 93% hits. KCNQ1 cell line, FluxOR thallium flux fluorescence. inhibition, % at 10 µM. shares compounds with KCNQ1 block;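 active means primary screen active, with duplicate mean exceeding buffer control mean plus 3 SD of buffer wells, cut at about 28% in these data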;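 further: 0% = buffer control ratio and 100% = XE991 inhibitor control ratio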
CHO Tl flux: activity in parental CHO cells lacking KCNQ1; parental CHO-K1, FluxOR thallium flux fluorescence ratio; stronger effect = lower value; zero means no signal rise above baseline; shares compounds with KCNQ1 block; 1,600 compounds, 21% hits; fluorescence ratio (Tl flux) at 10 µM; AID 588366;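 active means mean of duplicate thallium-flux fluorescence ratios in parental host cells more than 5 SD below the buffer control mean, cut at about 0.38 in these data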;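 further: ratio is peak minus minimum fluorescence divided by baseline fluorescence; actives read low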
KCNQ1 APC inh: blocks human KCNQ1 current in automated patch clamp; AID 624120; calls only at 10 µM; KCNQ1-CHO cells; shares compounds with KCNQ1 block; 490 compounds, 20% hits;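 active means KCNQ1 current drop exceeding 3 SD of negative control wells, seen in both duplicate runs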;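 further: steady state current during a 2 s step from -80 to +40 mV; negative values mean current inhibition and positive values mean potentiation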
KCNQ2 spec: selectivity of KCNQ1 inhibitors: inhibition of rat KCNQ2 channel. shares compounds with KCNQ1 block. KCNQ2 cells, FluxOR thallium flux fluorescence. inhibition, % at 10 µM. 1,600 compounds, 71% hits. AID 651746;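 active means mean percent inhibition of the KCNQ2 thallium signal more than 5 SD above the buffer-only control wells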;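 further: KCNQ2 expressed in CHO cells; 0% = buffer control wells and 100% = XE-991 inhibitor control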
KCNQ1-KCNE1 inh: selectivity of KCNQ1 inhibitors: inhibition of human KCNQ1/KCNE1 channel; inhibition, % at 10 µM; 1,600 compounds, 77% hits; KCNQ1/KCNE1 cells, FluxOR thallium flux fluorescence; shares compounds with KCNQ1 block;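 active means mean percent inhibition of duplicate wells above the buffer-only control mean plus 3 SD of those controls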;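 further: 0% = buffer only wells and 100% = XE-991 inhibitor control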
KCNK9 inh conf: confirmation of human KCNK9 potassium channel inhibitors; shares compounds with KCNK9 block; HEK293 KCNK9 cells, FluxOR thallium flux fluorescence; inhibition, % at 10 µM; 4,900 compounds, 43% hits;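 active means thallium signal inhibited by more than 5 SD of the compound-free buffer control wells, on both duplicate plates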;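 further: 0% = assay buffer control wells without compound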
Kir2-1 spec: mouse Kir2.1 off-target activity of KCNK9 modulators | shares compounds with KCNK9 block | Kir2.1 cells, FluxOR thallium flux fluorescence | inhibition, % at 10 µM | 4,900 compounds, 4% hits;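 active means thallium signal drop more than 5 SD beyond the mean of the no-compound control wells, seen in both duplicate plates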;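 further: signal is fluorescence rise after thallium addition divided by baseline fluorescence; plate controls were assay buffer only for no effect and full block by chlorpromazine control for full effect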
Target sequence (P35561 whole entry, looked up): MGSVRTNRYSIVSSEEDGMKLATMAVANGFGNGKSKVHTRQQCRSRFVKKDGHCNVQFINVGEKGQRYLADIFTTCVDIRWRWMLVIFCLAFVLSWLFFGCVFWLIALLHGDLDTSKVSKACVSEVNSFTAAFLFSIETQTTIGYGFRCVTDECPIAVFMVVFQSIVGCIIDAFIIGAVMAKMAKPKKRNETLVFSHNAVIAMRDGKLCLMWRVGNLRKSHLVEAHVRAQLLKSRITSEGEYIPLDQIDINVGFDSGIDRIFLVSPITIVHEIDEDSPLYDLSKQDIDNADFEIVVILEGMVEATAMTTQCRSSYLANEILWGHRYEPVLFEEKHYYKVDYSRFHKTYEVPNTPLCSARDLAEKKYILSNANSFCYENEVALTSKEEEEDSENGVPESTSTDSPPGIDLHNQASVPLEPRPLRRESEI
KCNK9 uninduced: second counter-screen for KCNK9 modulators: effect in non-induced cells; shares compounds with KCNK9 block; non-induced KCNK9-HEK293, FluxOR thallium flux; inhibition, % at 10 µM; 4,900 compounds, 40% hits; AID 492997;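 active means thallium signal drop beyond 5 SD of the untreated control mean, on both duplicate plates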;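 further: plate controls were buffer only IC0 wells for no effect and SID17386958 at its maximal inhibitory level for full effect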
KCNK3 confirm: human KCNK3 channel inhibition, confirmation assay; ratio percent of control, % at 10 µM; 2,400 compounds, 99% hits; shares compounds with KCNK3 inh; CHO-KCNK3 thallium flux, FluxOR fluorescence; 0% buffer, 100% carvedilol maximal block;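 active means ratio percent of control, averaged over triplicates, above buffer control mean plus 5 SD, cut at about 64% in these data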;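 further: ratio is the fluorescence rise from min to max over baseline after thallium stimulus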
KCNK3 uninduced: counter-screen for KCNK3 inhibitors: effect in non-induced cells; shares compounds with KCNK3 inh; 2,400 compounds, 40% hits; thallium flux ratio (lower = more inhibition) at 10 µM; AID 651747; non-induced KCNK3 parental cells, FluxOR thallium flux; stronger effect = lower value;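 active means thallium flux ratio, averaged over three wells, more than 5 SD below the buffer control mean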;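 further: host cells are CHO cells without KCNK3 induction; ratio is peak minus trough fluorescence over baseline then normalized to buffer controls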
An asterisk follows results filed as active; i = inactive; x = no result shown; + = active, no number.

SMILES	KCNQ1 block	hERG protect	KCNK3 inh	KCNQ1 act	KCNK9 block	KCNQ1 inh valid	CHO Tl flux	KCNQ2 spec	KCNQ1-KCNE1 inh	KCNK9 inh conf	Kir2-1 spec	KCNK9 uninduced	KCNK3 confirm	KCNK3 uninduced	others
COC(=O)C1C(c2ccccc2)C(C(=O)OCc2ccco2)C1c1ccccc1 (stereo not given)	6*	-25	-11*	i	-8.3*	95*	0.36*	111%*	164%*	44%*	i	24%*	116*	0.15*
CCOC(=O)c1c(C)n(-c2ccc(C)cc2)c2ccc(O)c(CN(C)C)c12	6*	-24	-9.8*	i	i	38*	0.48	i	i	x	x	x	117*	0.15*
O=[N+]([O-])c1c(Nc2ccccc2O)cc(Cl)c2nonc12	21*	-35	-12*	i	i	184*	0.2*	151%*	+	x	x	x	154*	0.076*
Cn1c(N2CCN(C(c3ccccc3)c3ccccc3)CC2)nc2ccccc21	12*	-15	-13*	i	-14*	142*	0.39	142%*	+	84%*	i	i	117*	0.16*	KCNQ1 APC inh=i
COc1ccc2oc(C(=O)N(C)CCOc3ccc(Cl)cc3)c(C)c2c1	i	-7	i	i	i	x	x	x	x	i	i	i	x	x
O=C(Nc1cccc(C(=O)Nc2cccc(Br)c2)c1)c1ccccc1	13*	-6	-12*	i	i	116*	0.5	111%*	151%*	x	x	x	118*	i	KCNQ1 APC inh=i
O=C(Nc1cccnc1)c1cc(-c2cccc(Br)c2)nc2ccccc12	15*	-18	-12*	i	-9.2*	148*	0.31*	130%*	195%*	i	i	38%*	156*	0.1*
O=[N+]([O-])c1ccc(Sc2cccc[n+]2[O-])c2nonc12	18*	-52	-14*	i	-16*	140*	0.26*	i	+	74%*	66%*	78%*	x	x
Cc1ccc(Cl)cc1N1CCN(Cc2cc3c(cc2O)CCC3)CC1	i	-16	i	i	i	x	x	x	x	i	i	i	x	x
CCCc1nc2c(s1)CCc1onc(-c3cccc([N+](=O)[O-])c3)c1-2	i	-5	i	i	i	x	x	x	x	x	x	x	x	x
COc1ccccc1NS(=O)(=O)c1ccc(C(=O)NCC(c2ccc(F)cc2)N2CCOCC2)cc1 (stereo not given)	x	x	i	x	x	x	x	x	x	x	x	x	x	x
CN(C)S(=O)(=O)c1cccc(C(=O)Nc2cc(Cl)cc(Cl)c2)c1	7*	-10	-13*	i	i	67*	0.49	110%*	i	x	x	x	126*	i
Cc1nc2ccc(S(=O)(=O)Nc3cccc(-c4nc5cccnc5s4)c3C)cc2s1	12*	-21	-9.6*	i	i	145*	0.32*	105%*	+	x	x	x	114*	i
COc1ccc(NC(=O)CN2CCN(c3ccccc3Cl)CC2)cc1	i	-12	i	i	i	x	x	x	x	i	i	i	x	x
Cc1[nH][nH]c(=O)c1C(c1c(C)[nH][nH]c1=O)c1cn(Cc2ccccc2Cl)c2ccccc12	i	-14	i	i	i	x	x	x	x	i	i	i	x	x
O=C(Nc1ccc(Cl)c(Cl)c1)N1CCSC1c1ccco1 (stereo not given)	10*	-10	i	i	-11*	111*	0.37*	i	118%*	53%*	i	i	x	x
CN(Cc1ccccc1)C(=O)c1ccc(NC(=O)Cc2ccc(NC(=O)C3CCN(C(=O)c4ccccc4)CC3)cc2)cc1	x	x	i	x	x	x	x	x	x	x	x	x	x	x
CCS(=O)(=O)c1ncc(Cl)c(C(=O)Nc2ccc(S(=O)(=O)N3CCC(C)CC3)cc2)n1	6*	-25	-8.8*	i	-7*	0	0.43	i	70%*	x	x	x	124*	0.12*
Cc1cccc(N2C(=O)C(Oc3ccc(Cl)cc3Cl)C2C(=O)O)c1C (stereo not given)	i	-5	i	i	i	x	x	x	x	x	x	x	x	x
CCCCn1c(=O)[nH]c2nc3cc(N)ccc3nc2c1=O	x	x	i	x	x	x	x	x	x	x	x	x	x	x
CC(C)OCCCNc1nc(-c2ccccc2)nc2ccccc12	7*	-24	-10*	i	i	88*	0.48	117%*	152%*	x	x	x	123*	i	KCNQ1 APC inh=i
COc1ccc(-c2noc(CSc3ccccc3)n2)cc1OC	i	-15	i	i	i	x	x	x	x	x	x	x	x	x
Cc1ccn2cc(-c3cccc(NC(=O)c4cccs4)c3)nc2c1	8*	-24	-11*	i	i	58*	0.44	i	82%*	x	x	x	96*	i
O=S(=O)(CC=CCS(=O)(=O)c1ccccc1)c1ccccc1	x	x	i	x	x	x	x	x	x	x	x	x	x	x
Cc1ccc(NC(=O)c2cc(-c3cccs3)nc3ccccc23)nc1	6*	-20	-11*	i	i	88*	0.37*	121%*	196%*	x	x	x	111*	0.14*
CC(=O)c1c(C)[nH]c(C(=O)Nc2cccc(S(=O)(=O)N(C)c3ccccc3)c2)c1C	16*	-17	-11*	i	-8.6*	128*	0.35*	143%*	184%*	i	i	36%*	133*	0.12*
CCCOC(=O)Cn1cnc2scc(-c3ccc(OC)cc3)c2c1=O	i	-7	i	i	i	x	x	x	x	i	i	i	x	x
